According to PMC7564034 (Acta Pharmaceutica Sinica. B, 2019):
Where two headings read alike, the source gives them in different places.

Experiments:
[1] = system: tumor vessels in LoVo xenografts; experiment: CD31 staining of tumor slides, microvessels and vessel branches; type: in vivo, Balb/c nude mice; conditions: 15 days i.p.
Outline: (§1)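 Tumors from mice given test compound i.p. for 15 days were fixed in 4% PFA and cut into 12 μm sections. Sections were stained overnight with anti-CD31 at 1:100; for pericyte coverage, anti-SMA at 1:100 was added. Cy5- or Cy2-conjugated secondary (1:200) was applied for 1 h at 37 °C. Confocal Z-stacks were reconstructed in 3D or as maximum intensity projections. Compared with vehicle.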

[2] = system: tumor vessels in LoVo xenografts; experiment: CD31/α-SMA double staining, pericyte coverage around tumor vessels; type: in vivo, Balb/c nude mice; conditions: 15 days i.p.; SMI, Rd-H 5 mg/kg; vs vehicle
Outline: as §1

[3] = type: in vivo, Balb/c nude mice harboring LoVo xenografts; conditions: for Cmax / Tmax: Balb/c nude, mouse, plasma
Outline: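 Male LoVo-xenograft nude mice (6 weeks old) received 10 mL/kg i.p., either once or daily for 8 days. Blood (~0.1 mL) was drawn from the oculi chorioideae vein into heparin tubes between 5 min and 96 h after the last dose, 5 mice per time point. Plasma was spun at 8000 rpm for 5 min and extracted with methanol. AUC0–∞ and the multiple/single ratio were derived.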

VEGF = experiment: ELISA of VEGF secretion in tumors; type: in vivo, Balb/c mice harboring LoVo xenografts; conditions: 15 days i.p., vs vehicle
Outline: (§2)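 Mice received test compound i.p. for 15 days. Tumors were harvested 20 min after the final dose and homogenized in RIPA buffer. VEGF and FGF were quantified by ELISA kit and normalized to protein content measured by BCA assay. Compared with vehicle.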

HUVECs [4] = experiment: EDU staining; type: cell-based, human; conditions: Rd 2, 10, 50 μmol/L; 24 h; hypoxia
[5] = Constituent ratio of ginsenosides in SMI, plasma, tumor and endothelial cells; type: in vivo, Balb/c nude mice harboring LoVo xenografts; conditions: 20 min after 15-day SMI treatment
Outline: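 Tissues were sampled 20 min after the last dose of a 15-day i.p. course. Tumors were digested 1 h in DMEM with collagenase I (2 mg/mL) and DNase I (0.1 mg/mL), then strained through 40 μm mesh. CD31+ cells were enriched with PE anti-mouse CD31 and anti-PE magnetic particles, with purity checked by CD45/viability flow cytometry; n = 3. Each ratio = concentration of the constituent / summed eight ginsenosides.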

HUVECs [6] = experiment: Capillary-like tube formation assay; type: cell-based; conditions: Homo sapiens, HUVEC, read-out: Inhibition of tube formation ability of HUVECs
Outline: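 Conditioned medium was taken as supernatant after 24 h exposure to test compound (2, 10, 50 μmol/L). HUVECs were seeded at 5 × 10^4 cells/well on Matrigel and treated with this medium for 5.5 h under normoxia or hypoxia (1% O2, 5% CO2). Tubes were stained with calcein for 0.5 h before imaging.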

HUVECs [7] = experiment: Wound healing migration assay; type: cell-based, human; conditions: 24 h
Outline: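 Confluent HUVEC monolayers were scratched with sterile pipette tips and given fresh DMEM containing test compound. Cells were incubated under normoxia or hypoxia (1% O2, 5% CO2) and imaged at 0 and 24 h. Migration length = (scratch area 0 h − scratch area 24 h)/scratch length; n = 6.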

FGF = experiment: ELISA of FGF secretion in tumors; type: in vivo, Balb/c mice harboring LoVo xenografts; conditions: 15 days i.p.; SMI, Rd-H 5 mg/kg, Rb1, Rg1; vs vehicle
Outline: as §2

[8] = type: in vivo, Balb/c nude mice harboring LoVo xenografts
HUVEC = experiment: Uptake of ginsenosides by HUVEC in vitro; type: cell-based, human; conditions: compared to Rb1 and Rb2 (Fig. S5)
HUVECs [9] = experiment: Cell viability assay; type: cell-based, human; conditions: Rd 1–50 μmol/L, SMI 5 μL/mL; 24 h; normoxia or hypoxia
Outline: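 HUVECs were exposed to test compound for 24 h under normoxia or hypoxia (1% O2, 5% CO2). Viability was measured by MTT and expressed as a percentage of DMSO-treated cells under normoxia; n = 6.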

LoVo xenografts = experiment: Xenograft tumor growth, SMI or Rd combined with 5FU, 20-day treatment; type: in vivo, Balb/c mice; conditions: SMI 10 mL/kg/day or Rd 5 mg/kg/day i.p., 20 days, without 5FU
Outline: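 LoVo-xenograft mice with all tumors above 50 mm3 were dosed i.p. for 20 days: 10 mL/kg/day, 5 mg/kg/day, and/or 5FU 15 mg/kg every 3 days. Body weight and tumor axes were recorded daily; tumor volume = 1/2 × a × b². Tumors were resected after treatment. Weight change was read after 17 days; mean ± SEM.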

LoVo = experiment: Uptake of ginsenosides by LoVo in vitro; type: cell-based, human; conditions: compared to Rb1 and Rb2 (Fig. S5)
[10] = type: in vivo, Balb/c nude mice harboring LoVo xenografts; conditions: 20 min after 15-day SMI treatment
Outline: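 Male 6-week Balb/c nude mice (18 ± 1 g) bearing LoVo xenografts were given SMI intraperitoneally for 15 days. Tumors collected 20 min after the final dose were minced and digested 1 h in DMEM with 2 mg/mL collagenase type I and 0.1 mg/mL DNase I. Cells were split into endothelial, hematopoietic and other fractions; purity was checked by flow cytometry (anti-mouse CD45, viability stain). n = 3, mean ± SEM.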

[11] = 8-day vs single SMI 10 mL/kg/day i.p.
[12] = SMI i.p., single or multiple not given

SMILES: CC(C)=CCC[C@](C)(O[C@@H]1O[C@H](CO)[C@@H](O)[C@H](O)[C@H]1O)[C@H]1CC[C@]2(C)[C@@H]1[C@H](O)C[C@@H]1[C@@]3(C)CC[C@H](O[C@@H]4O[C@H](CO)[C@@H](O)[C@H](O)[C@H]4O[C@@H]4O[C@H](CO)[C@@H](O)[C@H](O)[C@H]4O)C(C)(C)[C@@H]3CC[C@]12C [Rd, ginsenoside Rd]
- Effect on microvessels, branches and pericyte coverage ([1]; Rd-L 0.5 mg/kg): very modest effects
- Decrease of the number of CD31+ microvessels ([1]; SMI, Rd-H 5 mg/kg, vs vehicle): 37%
- Decrease of vessel branches ([1]; SMI, Rd-H 5 mg/kg, vs vehicle): 59%
- Increase of pericyte coverage around microvessels [2]: 2.1 fold
- AUC0–∞ ratio Multiple/Single in plasma [3, 11]: 5.28
- Cmax ([3]; intraperitoneal, 10 mL/kg): ~10 µM
- Cmax ([3]; ip, 10 mL/kg): 3.2 µg/mL
- Tmax ([3]; ip, 10 mL/kg): 4 h
- Cmax ([3]; ip, 10 mL/kg/day): 10.4 µg/mL
- Tmax ([3]; ip, 10 mL/kg/day): 2 h
- AUC0–∞ in plasma relative to those of Re, Rg1, Rg3 and Ro ([3]; after single or multiple SMI administration): more than 20 times
- Reduction of the secretion of VEGF in tumors (VEGF; Rd-L 0.5 mg/kg): 32%
- Reduction of the secretion of VEGF in tumors (VEGF; SMI, Rd-H 5 mg/kg, Rb1, Rg1): 32%
- Effect on cellular proliferation of HUVECs (EDU/HOECHST) (HUVECs [4]): no significant effect on cellular proliferation
- Constituent ratio in TECs [5]: 40.3%
- Constituent ratio in plasma [5]: 16.0%
- Constituent ratio in tumor tissues [5]: 34.3%
- inhibition at 2 µM (HUVECs [6]): 18%
- inhibition at 10 µM (HUVECs [6]): 40%
- inhibition at 50 µM (HUVECs [6]): 56%
- Suppression of hypoxia-induced HUVEC migration (HUVECs [7]; 50 μmol/L): 88%
- Effect on HUVECs migration (HUVECs [7]; Rd 2, 10 and 50 μmol/L or SMI, hypoxia): suppressed HUVECs migration concentration-dependently
- Suppression of the secretion of FGF in tumors (FGF): 68%
- AUC0–∞ ratio Multiple/Single in tumors [8, 11]: 10.53
- AUC0–∞ of Rd in tumors, times higher than that of Rb1 [8, 12]: 8.0 times
- AUC0–∞ of Rd in tumors, times higher than that of Rb2/Rb3 [8, 12]: 7.3 times
- AUC0–∞ of Rd in tumors, times higher than that of Rc [8, 12]: 3.6 times
- AUC0–∞ of Rd in tumors, times higher than that of Ro [8, 12]: 266.6 times
- Uptake by HUVEC (HUVEC): superior uptake
- Effect on cell viability of HUVECs (HUVECs [9]): no effect on the cell viability
- Effect on tumor growth, given alone (LoVo xenografts): no significant effect on tumor growth
- Uptake by LoVo (LoVo): superior uptake
- Concentration of ginsenosides, endothelial cells (TECs) [10]: most abundant distribution in TECs
